# Measurements collected from several papers.
# Target: Rho-associated protein kinase 2 (ROCK2, Homo sapiens, UniProt O75116)
Compound,assay,setting,remaining binding [%]
CC(=O)N1CCC(c2ccc(C(=O)NC(=N)N)cc2C(F)(F)F)CC1,"cell-free assay, competition with immobilised ligand",1 µM,100
C[C@@H]1CN(c2ccc3ncc(-c4ccc5[nH]nc(C6CC6)c5c4)n3n2)C[C@H](C)O1,"binding, competition with immobilised ligand",0.5 µM,21
C[C@@H](c1ccc(-n2cnc3c(N)ncnc32)cc1)N1CCc2nn(C)c(Cc3ccccc3)c2C1=O,"binding, competition with immobilised ligand",0.1 µM,77
Cc1nc(N2CC[C@@H](O)C2)ncc1-c1cc(C(F)(F)F)cc2[nH]ncc12,"binding, competition with immobilised ligand",1 µM,77
O=C(Nc1c[nH]nc1C(=O)NC1CCNCC1)c1cc(F)cc(F)c1,"binding, competition with immobilised ligand",1 µM,88
c1cncc(-c2cccc(Nc3nccc(NC4CCCCC4)n3)c2)c1,"binding, competition with immobilised ligand",10 µM,25
CN(C)c1nccc(-c2cnc3ncccn23)n1,binding,1 µM,100
N#Cc1ccccc1CSc1nnc2c(n1)[nH]c1ccccc12,"binding, competition with immobilised ligand",10 µM,80
O=C(c1ccc(Nc2nccc(-c3cc4ccccc4s3)n2)cc1)N1CCC(N2CCCC2)CC1,"binding, competition with immobilised ligand",1 µM,7.4
COc1cnc(Nc2cccc(S(N)(=O)=O)c2)nc1N1CCN(c2ccccc2)CC1,"binding, competition with immobilised ligand",1 µM,90
CN(C)C(=O)Cn1cc(-c2nc(C3(c4ccc(-c5cnc(N)nc5)cc4)CC3)no2)cn1,"cell-free assay, competition with immobilised ligand",1 µM,89
CC(C)(C)c1ccc(-c2nc(CBr)nn2-c2cccc(O)c2)cc1,"cell-free assay, competition with immobilised ligand",10 µM,58
N[C@H]1CCN(c2nccc(-c3cnn4ncccc34)n2)C1,binding,1 µM,100
O=C(N[C@H]1CCCCC/C=C\C2C[C@@]2(C(=O)O)NC(=O)[C@@H]2C[C@@H](Oc3ccncc3)CN2C1=O)OC1CCCC1 (stereo partly drawn),"binding, competition with immobilised ligand",1 µM,100
C[C@@H]1CCN(c2nccc(-c3cnn4ncccc34)n2)C1,binding,1 µM,98
O=C(c1ccc(Nc2ncc(Cl)c(-c3ccc(Cl)s3)n2)cc1)N1CCC(N2CCCC2)CC1,"binding, competition with immobilised ligand",1 µM,4.3
C[C@H](c1cccc(C#N)c1)n1cc(Cl)cc(C(N)=O)c1=N,"cell-free assay, competition with immobilised ligand",1 µM,94
Cc1cnn2ncc(-c3ccnc(N(C)C)n3)c2c1,binding,1 µM,95
COCCOc1nc(-c2ccc(Cl)nc2)nc2c1CN(C(=O)c1ncn3ccccc13)CC2,"cell-free assay, competition with immobilised ligand",0.1 µM,76
COc1ncc2cc3ccccc3nc2c1C#N,"cell-free assay, competition with immobilised ligand",5 µM,98
CN(C)c1nccc(-c2cnn3ncccc23)n1,binding,1 µM,84
CN1CCN(c2cnc3c(C4CCN(C(=O)c5ccc(OC(F)(F)F)cc5N)CC4)ncnc3c2)CC1,"cell-free assay, competition with immobilised ligand",1 µM,100
CN(c1nccc(-c2cnn3ncccc23)n1)C1CC1,binding,1 µM,100
Cc1cnc(Nc2ccc(C(=O)N3CCC(N4CCCC4)CC3)cc2)nc1-c1cc2ccccc2s1,"binding, competition with immobilised ligand",1 µM,11
